# Test results: ChEMBL document CHEMBL4325893, “Synthesis and antibacterial profiles of targeted triclosan derivatives” (2019)
# Key:
# [1] = system: Klebsiella pneumoniae; test: Antibacterial activity against Klebsiella pneumoniae ATCC 13883 after 18 hrs; format: functional; conditions: ATCC 13883, 18 h
# Summary of the method: (§1)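 Broth microdilution in Nutrient Broth No. 2; stocks in ethanol diluted to 0.01–128 µg/ml (triclosan) or 0.25–256 µg/ml (glycosides). Overnight 37 °C NB2 cultures diluted 1 in 10^4 in saline and added to the dilutions. Incubation at 37 °C with agitation, OD read every 15 min; MIC is the lowest concentration preventing any OD rise after 18 h.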
# [2] = system: Staphylococcus aureus; test: Antibacterial activity against Staphylococcus aureus NCTC 13758 after 18 hrs; format: functional; conditions: NCTC 13758, 18 h; summary of the method: as §1
# [3] = system: Proteus mirabilis; test: Antibacterial activity against Proteus mirabilis ATCC 12453 after 18 hrs; format: functional; conditions: ATCC 12453, 18 h; summary of the method: as §1
# [4] = Antibacterial activity against Salmonella enterica subspecies enterica serotype Infantis OCC 2133 after 18 hrs; format: functional, Salmonella enterica subsp. enterica serovar Infantis; conditions: OCC 2133, 18 h; summary of the method: as §1
# [5] = Antibacterial activity against Salmonella enterica subspecies enterica serotype Nottingham NCTC 7832 after 18 hrs; format: functional, Salmonella enterica subsp. enterica serovar Nottingham; conditions: NCTC 7832, 18 h; summary of the method: as §1
# [6] = system: Citrobacter freundii; test: Antibacterial activity against Citrobacter freundii 8090 after 18 hrs; format: functional; conditions: Citrobacter freundii, 8090, 18 h; summary of the method: as §1
# [7] = Antibacterial activity against Salmonella enterica subspecies enterica serotype Arizonae OCC 706 after 18 hrs; format: functional, Salmonella enterica subsp. enterica serovar Arizonae; conditions: OCC 706, 18 h; summary of the method: as §1
# [8] = system: Enterococcus faecalis; test: Antibacterial activity against Enterococcus faecalis ATCC 29212 after 18 hrs; format: functional; conditions: ATCC 29212, 18 h; summary of the method: as §1
# [9] = system: Escherichia coli; test: Antibacterial activity against Escherichia coli 700728 after 18 hrs; format: functional; conditions: Escherichia coli, 700728, 18 h; summary of the method: as §1
# [10] = system: Escherichia coli; test: Antibacterial activity against Escherichia coli ATCC 11775 after 18 hrs; format: functional; summary of the method: as §1
# [11] = system: Staphylococcus aureus; test: Antibacterial activity against Staphylococcus aureus ATCC 29213 after 18 hrs; format: functional; conditions: ATCC 29213, 18 h; summary of the method: as §1
# [12] = system: Enterococcus faecalis; test: Antibacterial activity against Enterococcus faecalis ATCC 33186 after 18 hrs; format: functional; conditions: ATCC 33186, 18 h; summary of the method: as §1
# [13] = system: Cronobacter sakazakii; test: Antibacterial activity against Cronobacter sakazakii 29544 after 18 hrs; format: functional; conditions: Cronobacter sakazakii, 29544, 18 h; summary of the method: as §1
# [14] = system: Escherichia hermannii; test: Antibacterial activity against Escherichia hermannii 33650 after 18 hrs; format: functional; conditions: Atlantibacter hermannii, 33650, 18 h; summary of the method: as §1
# [15] = system: Klebsiella aerogenes; test: Antibacterial activity against Enterobacter aerogenes ATCC 13048 after 18 hrs; format: functional; conditions: ATCC 13048, 18 h; summary of the method: as §1
# [16] = system: Klebsiella pneumoniae; test: Antibacterial activity against Klebsiella pneumoniae ATCC 10031 after 18 hrs; format: functional; conditions: ATCC 10031, 18 h; summary of the method: as §1
# [17] = system: Proteus vulgaris; test: Antibacterial activity against Proteus vulgaris OCC 195 after 18 hrs; format: functional; conditions: OCC 195, 18 h; summary of the method: as §1
# [18] = system: Enterococcus faecium; test: Antibacterial activity against Enterococcus faecium ATCC 19434 after 18 hrs; format: functional; conditions: ATCC 19434, 18 h; summary of the method: as §1
# [19] = system: Salmonella typhimurium; test: Antibacterial activity against Salmonella enterica subspecies enterica serotype typhimurium ATCC 14028 after 18 hrs; format: functional, Salmonella enterica subsp. enterica serovar Typhimurium; conditions: ATCC 14028, 18 h; summary of the method: as §1
# [20] = Antibacterial activity against Salmonella enterica subspecies enterica serotype Dublin OCC 627 after 18 hrs; format: functional, Salmonella enterica subsp. enterica serovar Dublin; conditions: OCC 627, 18 h; summary of the method: as §1
# [21] = system: Streptococcus pyogenes; test: Antibacterial activity against Streptococcus pyogenes ATCC 19615 after 18 hrs; format: functional; conditions: ATCC 19615, 18 h
# Summary of the method: (§2)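 Broth microdilution in Nutrient Broth No. 2. Ethanol stocks were diluted in broth to 0.01–128 µg/ml for triclosan and 0.25–256 µg/ml for glycosides. Overnight 37°C NB2 cultures were diluted 1 in 10^4 in saline and added to the wells. Plates were incubated at 37°C with OD read every 15 min after agitation. MIC was the lowest concentration giving no OD increase at 18 h.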
# [22] = system: Staphylococcus aureus; test: Antibacterial activity against Staphylococcus aureus ATCC 6538P after 18 hrs; format: functional; summary of the method: as §1
# [23] = system: Escherichia coli; test: Antibacterial activity against Escherichia coli ATCC 8739 after 18 hrs; format: functional; conditions: ATCC 8739, 18 h; summary of the method: as §1
# [24] = system: Escherichia coli; test: Antibacterial activity against Escherichia coli ATCC 25922 after 18 hrs; format: functional; conditions: ATCC 25922, 18 h; summary of the method: as §1
# [25] = system: Staphylococcus aureus; test: Antibacterial activity against Staphylococcus aureus OCC 106 after 18 hrs; format: functional; conditions: OCC 106, 18 h; summary of the method: as §1
# [26] = system: Staphylococcus epidermidis; test: Antibacterial activity against Staphylococcus epidermidis 155 after 18 hrs; format: functional; conditions: Staphylococcus epidermidis, 155, 18 h; summary of the method: as §1
# [27] = system: Streptococcus agalactiae; test: Antibacterial activity against Streptococcus agalactiae OCC 182 after 18 hrs; format: functional; conditions: OCC 182, 18 h; summary of the method: as §2
# [28] = Antibacterial activity against Salmonella enterica subspecies enterica serotype Virchow NCTC 5742 after 18 hrs; format: functional, Salmonella enterica subsp. enterica serovar Virchow; conditions: NCTC 5742, 18 h; summary of the method: as §1
# [29] = system: Staphylococcus aureus; test: Antibacterial activity against Staphylococcus aureus ATCC 25923 after 18 hrs; format: functional; conditions: ATCC 25923, 18 h; summary of the method: as §1
compound,measurement,setting,value
OC[C@H]1O[C@H](Oc2cc(Cl)ccc2Oc2ccc(Cl)cc2Cl)[C@@H](O)[C@@H](O)[C@@H]1O,MIC,[1],4 µg/mL
same,MIC,[2],2 to 8 µg/mL
same,MIC,[3],16 µg/mL
same,MIC,[4],16 to 64 µg/mL
same,MIC,[5],16 to 64 µg/mL
same,MIC,[6],64 µg/mL
same,MIC,[7],16 to 64 µg/mL
same,MIC,[8],256 µg/mL
same,MIC,[9],4 to 64 µg/mL
same,MIC,[10],4 to 64 µg/mL
same,MIC,[11],2 to 8 µg/mL
same,MIC,[12],256 µg/mL
same,MIC,[13],128 µg/mL
same,MIC,[14],16 µg/mL
same,MIC,[15],32 µg/mL
same,MIC,[16],4 µg/mL
same,MIC,[17],32 µg/mL
same,MIC,[18],256 µg/mL
same,MIC,[19],16 to 64 µg/mL
same,MIC,[20],16 to 64 µg/mL
same,MIC,[21],32 µg/mL
same,MIC,[22],2 to 8 µg/mL
same,MIC,[23],4 to 64 µg/mL
same,MIC,[24],4 to 64 µg/mL
same,MIC,[25],2 to 8 µg/mL
same,MIC,[26],4 to 8 µg/mL
same,MIC,[27],128 µg/mL
same,MIC,[28],16 to 64 µg/mL
same,MIC,[29],2 to 8 µg/mL
